Rad51 HR inh – human RAD51 strand exchange inhibitors, primary screen, biochemical, fluorescence. DNA repair protein RAD51 homolog 1 (Homo sapiens), Q06609. hRad51 DNA strand exchange, fluorescence dequenching. inhibition, % at 10 µM. 200,000 tested, 0.085% active;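 active means inhibition above 40% at the single screening dose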;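 further: 0% = DMSO control wells and 100% = blanks with heterologous ssDNA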
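Material: Human Rad51 nucleoprotein filaments preassembled on unlabelled ssDNA | Also added: Labelled 47-mer dsDNA for strand exchange | Dosing: Single dose, 10 µM final compound | Schedule: 30-min compound preincubation and 15-min exchange, both room temperature | Technique: Fluorescence dequenching at 485/520 nm | Measure: Percent inhibition relative to plate controls and blanks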
RBBP9 inh – human RBBP9 inhibitors, primary screen, biochemical, fluorescence polarization, FP-Rh probe, HTS. recombinant RBBP9. inhibition, % at 7.94 µM. 220,000 tested, 0.2% active. AID 1515, 2009;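 active means inhibition above the campaign mean of all tested compounds plus 3 SD, cut at about 14% in these data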;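 further: plate controls were DMSO wells with RBBP9 for no effect and wells lacking RBBP9 protein for full effect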
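System: RBBP9 protein / Buffer or medium: Tris/NaCl buffer pH 8.0 with 0.1% Pluronic / Probe or stimulus: Serine-hydrolase probe FP-Rh, 375 nM pre-mixing / Dosing: 7.94 µM single dose, 0.794% DMSO / Times: enzyme-compound preincubation 30 min, then probe labeling 45 min, 25 °C / Technique: fluorescence polarization (mP), excitation 525 nm, emission 598 nm / Replication: singlicate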
Wee1 degr inh – Wee1 degradation inhibitors, primary screen, cell-based, HeLa, Wee1K328M-luciferase, luminescence. HeLa Luc-Wee1K328M stability; 100% = proteasome inhibitor MG132 effect. Wee1-like protein kinase (Homo sapiens), P30291. reporter increase, % at 5 µM. 220,000 tested, 1.2% active;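 active means activation above the mean of all tested compounds plus 3 SD, set per screening run, cut at about 8.8% in these data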;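 further: cells exposed to compound for 20 h before luminescence read; 0% = DMSO alone and 100% = MG132 at 30 µM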
Target sequence (P30291 whole entry K328M): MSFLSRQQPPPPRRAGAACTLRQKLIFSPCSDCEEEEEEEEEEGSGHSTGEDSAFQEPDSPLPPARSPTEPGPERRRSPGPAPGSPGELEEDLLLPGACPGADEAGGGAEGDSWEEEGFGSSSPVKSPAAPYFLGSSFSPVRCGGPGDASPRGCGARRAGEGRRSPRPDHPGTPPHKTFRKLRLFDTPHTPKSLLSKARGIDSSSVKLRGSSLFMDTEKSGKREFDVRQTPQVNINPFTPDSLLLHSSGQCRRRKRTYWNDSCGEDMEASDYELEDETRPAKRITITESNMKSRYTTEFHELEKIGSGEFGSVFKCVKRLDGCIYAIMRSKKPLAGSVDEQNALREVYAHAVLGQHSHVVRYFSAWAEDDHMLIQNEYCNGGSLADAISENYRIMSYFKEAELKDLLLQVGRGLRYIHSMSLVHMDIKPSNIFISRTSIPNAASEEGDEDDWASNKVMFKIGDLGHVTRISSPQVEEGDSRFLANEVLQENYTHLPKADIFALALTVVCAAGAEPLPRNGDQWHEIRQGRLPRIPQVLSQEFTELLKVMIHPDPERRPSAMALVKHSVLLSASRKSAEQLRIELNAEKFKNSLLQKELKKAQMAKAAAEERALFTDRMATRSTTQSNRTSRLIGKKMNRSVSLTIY
DNA FID counter – compounds displacing fluorescent DNA intercalator, primary screen, artefact control for HCV NS3 helicase inhibitor project, biochemical, FID fluorescence. DNA fluorescent intercalator displacement. inhibition, % at 7.9 µM. 290,000 tested, 0.17% active; in the data active means inhibition above about 37%;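 further: 0% = vehicle and 100% = reference compound; higher means more ethidium bromide displaced from hairpin DNA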
Starred values were filed as active, the others as inactive; i = inactive; nt = no result shown. Rows were chosen to be rich in hits. Some 1.2% of all compounds tested hit in one or more screens of this group.

SMILES | Rad51 HR inh | RBBP9 inh | Wee1 degr inh | DNA FID counter
CCCCCCN1C=CC(=C/C=C(\C#N)C(=O)OCC)C=C1 | i | -9.3 | -1.3 | -3.4
C#CCOCCOCCOCCNc1nc(N2CCN(C(=O)[C@H]([C@@H](C)CC)n3cc([C@@H](N)CO)nn3)CC2)nc(N2CCN(C(=O)[C@H](CCCCN)n3cc([C@@H](N)C(C)CC)nn3)CC2)n1 (some centres not stated) | 7.9 | -3.8 | 7.3 | 51.8*
CC(O)/C=C/C1OC(=O)CC1Nc1ccc(C=O)cc1 (configuration not stated) | -3.8 | -4.8 | 10.6* | -7.2
CCOC(=O)C1=C(C)C2C3C(=O)N(c4cc(C)ccc4C)C(=O)C3C1(C)C1C(=O)N(c3cc(C)ccc3C)C(=O)C21 (configuration not stated) | -12.4 | -3.7 | 9.1* | -15.0
CCNC(=O)NC(=O)C(C)OC(=O)C1CCN(S(=O)(=O)c2ccccc2C(=O)OC)CC1 (configuration not stated) | 0.4 | -6.2 | 1.7 | -37.5
O=C(O)CCCC(=O)N1CC(=O)Nc2ccccc21 | 1.3 | 1.6 | 9.1* | 1.5
Cc1ccc(C(=O)NCC(=O)OCC(=O)Nc2cc(C)c(C)cc2[N+](=O)[O-])cc1 | 2.6 | -7.9 | -1.0 | -6.0
CN1C(=O)c2ccc(C(=O)Nc3ccccc3O)cc2C1=O | nt | nt | nt | -3.1
Cc1ccc(NC(=S)Nc2ccccn2)c(C)c1 | 10.9 | -9.2 | -1.8 | -10.7
O=C(O)c1cc(O)c2c(c1)C(=O)c1cccc(O)c1C2=O | 2.9 | 26.8* | -0.7 | -84.9
CCC(C)SCC(=O)Nc1ccc(S(=O)(=O)N2CCOCC2)cc1OC (configuration not stated) | 10.6 | -2.9 | 2.0 | -27.7
COc1ccc(-n2c(C)cc(-c3cn4cccc(C)c4n3)c2C)cc1 | -2.2 | -4.6 | 8.8* | -13.8
O=C(NCCCN1CCCC1)C1CCN(C(=O)c2cc3sccc3n2Cc2ccc(F)cc2)CC1 | 0.3 | -1.6 | 1.3 | 26.5
C/C(CC(=O)Nc1ccc(N(C)C)cc1)=N\NC(=O)C(=O)NCc1ccccc1 | nt | 0.8 | 9.9* | -15.9
Cc1ccc(C)c(NC(=O)CCN2CCN(c3ccccc3F)CC2)c1 | nt | nt | nt | -7.3
NS(=O)(=O)c1cccc(NC(=O)COC(=O)c2cc(-c3ccc(Cl)cc3)nc3ccccc23)c1 | 8.0 | -51.1 | 9.0* | 7.1
CC(C)n1cc(/C=N/Nc2ccc(Cl)c(C(=O)O)c2)c2ccccc21 | nt | nt | nt | -17.0
COc1ccc(-c2csc(NC(=O)CN3C(=O)CCC3=O)n2)cc1OC | 1.0 | -5.8 | 10.7* | -7.4
COc1ccc(/C(C)=N/NC(=O)Cc2ccc(Cl)cc2)cc1 | nt | nt | nt | -11.7
CCOC(=O)N1CCC(=NNC(=O)COc2ccc(OC)cc2)CC1 | -1.8 | -4.5 | 1.8 | -3.9
COc1ccc2c(=O)cc(C(F)(F)C(F)(F)F)oc2c1 | 4.5 | -1.9 | -0.1 | 1.6
Cc1ccc(C(=O)Nc2ccc3cn[nH]c3c2)cc1S(=O)(=O)N1CCOCC1 | nt | -8.9 | 9.7* | -14.6
Cc1cccc(SCC(=O)Nc2ccc3c(c2)OCCO3)c1 | nt | nt | nt | -17.0
COC(=O)C(CC(C)C)NC(=O)/C=C/c1ccccc1Cl (configuration not stated) | -0.3 | -5.9 | 10.2* | -15.0
COc1cc2nc(/C=C/c3cc(OC)c(OC)c(OC)c3)sc2cc1SC | -22.7 | -4.8 | 9.7* | -23.0
SMILES | Rad51 HR inh | RBBP9 inh | Wee1 degr inh | DNA FID counter
O=C1C(c2c(O)[nH]c3ccccc23)=Nc2ccccc21 | 1.0 | 1.5 | 12.0* | 2.0
CCOC(=O)N1CCN(CC(=O)Nc2ccc(OC)cc2)CC1 | -4.0 | 4.5 | -2.1 | -2.1
COc1ccc(CCNC(=O)CCOc2cc(C)ccc2C)cc1OC | nt | nt | nt | -47.0
Cc1c(C)n(CCN(C)C)c2ccc(C(=O)OCCN(C)C)cc12 | nt | nt | nt | 62.4*
O=C(N=C1SC2CS(=O)(=O)CC2N1Cc1ccc(Cl)cc1)C1CC1 (configuration not stated) | nt | nt | nt | -28.9
CCN(CC)CCCNc1nc(-c2ccccc2)nc2ccccc12 | -0.3 | -10.6 | -1.7 | 56.6*
CCOC(=O)CSc1n[nH]c(NC(=O)CC)n1 | -2.6 | -12.5 | 10.2* | 1.5
COc1ccc2oc(C(=O)c3ccccc3)c(N)c2c1 | -9.3 | 0.7 | 1.4 | -5.8
Cc1ccccc1NC(=S)NCCSc1ccc(Cl)cc1 | -1.1 | -4.4 | -4.6 | 48.8*
Cc1cccn2c(=O)c3cc(C(=O)NC4CCCC4)c(=N)n(CCCN4CCOCC4)c3nc12 | nt | nt | nt | 41*
